This is an account of results in ChEMBL document CHEMBL1156763, “1,8-Naphthyridines VIII. Novel 5-aminoimidazo[1,2-a] [1,8]naphthyridine-6-carboxamide and 5-amino[1,2,4]triazolo[4,3-a] [1,8]naphthyridine-6-carboxamide derivatives showing potent analgesic or anti-inflammatory activity, respectively, and completely devoid of acute gastrolesivity” (Eur J Med Chem, 2010).

For series [1], the system named is Mus musculus. Kind of series: Sedative activity in Swiss mouse assessed as inhibition of spontaneous locomotor activity at 50 mg/kg, po dose measured for every 5 mins up to 90 mins. Type of series: organism-based. Further details: dose 50 mg/kg, route oral. An outline of the steps:
(§1)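 Overnight-fasted mice given compound (0.5% methylcellulose) or vehicle by oral gavage, then housed singly in an activity cage. Locomotion auto-recorded in 5-min intervals for 90 min; pulses of the final 30 min scored. % inhibition versus controls; runs between 9.00 and 13.00; groups of 8–10; Student's t-test.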

The subject of series [2] is Rattus norvegicus. Kind of series: Antiinflammatory activity against carrageenan-induced paw edema in Wistar rat assessed as inhibition of hind paw edema at 25 mg/kg, po administered 1 hr prior to carrageenan challenge measured after 3 hrs relative to control. Type of series: functional. An outline of the steps:
(§2)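 Wistar rats of either sex (250–300 g), fasted overnight, gavaged with compound in 0.5% methylcellulose. 1 h later, 0.1 mL 1% carrageenan injected subcutaneously into the plantar hind paw. Paw volume read by plethysmometer right after injection and 3 h later. Control edema set as 100, % inhibition from swelling difference. Groups of 8–10; Student's t-test.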

The subject of series [3] is Mus musculus. In words: Analgesic activity in Swiss mouse assessed as inhibition of acetic acid-induced writhing response at 50 mg/kg, po administered 1 hr before acetic acid challenge measured for 30 mins relative to control. Type of series: functional. An outline of the steps: (§3)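 Mice of either sex (25–35 g), fasted overnight, dosed by oral gavage with test agent suspended in 0.5% methylcellulose; controls got vehicle alone. Each hind-limb full extension counted as a writhe over 30 min after the noxious agent. % inhibition from treated vs control writhing; groups of 8–10; Student's t-test. Dosing starts at 100 mg/kg, then halved stepwise.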

Series [4] concerns Rattus norvegicus. Kind of series: Antiinflammatory activity against carrageenan-induced paw edema in Wistar rat assessed as inhibition of hind paw edema at 50 mg/kg, po administered 1 hr prior to carrageenan challenge measured after 3 hrs relative to control. Type of series: functional. An outline of the steps:
as §2

Series [5] concerns Mus musculus. Kind of series: Analgesic activity in Swiss mouse assessed as inhibition of acetic acid-induced writhing response at 25 mg/kg, po administered 1 hr before acetic acid challenge measured for 30 mins relative to control. Type of series: functional. An outline of the steps:
as §3
A general note: In writhing tests, fewer writhes than in controls are read as antinociception.

In series [6] the test system is Rattus norvegicus. Kind of series: Antiinflammatory activity against carrageenan-induced paw edema in Wistar rat assessed as inhibition of hind paw edema at 12.5 mg/kg, po administered 1 hr prior to carrageenan challenge measured after 3 hrs relative to control. Type of series: functional. An outline of the steps:
as §2
For orientation: The carrageenan paw model is a standard test of acute inflammation.

Series [7] deals with Rattus norvegicus. Kind of series: Antiinflammatory activity against carrageenan-induced paw edema in Wistar rat assessed as inhibition of hind paw edema at 100 mg/kg, po administered 1 hr prior to carrageenan challenge measured after 3 hrs relative to control. It counts as functional. An outline of the steps:
as §2

The test system of series [8] is Mus musculus. Kind of series: Analgesic activity in Swiss mouse assessed as inhibition of acetic acid-induced writhing response at 100 mg/kg, po administered 1 hr before acetic acid challenge measured for 30 mins relative to control. It counts as functional. An outline of the steps:
as §3

Series [9] has as its system Rattus norvegicus. In words: Antiinflammatory activity against carrageenan-induced paw edema in Wistar rat assessed as inhibition of hind paw edema at 6.25 mg/kg, po administered 1 hr prior to carrageenan challenge measured after 3 hrs relative to control. Type of series: functional. An outline of the steps: as §2
Series [10] relates to Rattus norvegicus. Kind of series: Acute gastrolesivity in Wistar rat assessed as appearance of gastric damage at 200 mg/kg, po after 5 hrs. Type of series: toxicity, organism-based, Stomach. As to conditions: in vivo. Further details: dose 200 mg/kg, route oral. An outline of the steps:
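Wistar rats (250–300 g), either sex, fasted overnight; compound suspended in 0.5% methylcellulose, single oral gavage at 200 mg kg^-1 (1 mL 100 g^-1). Stomachs excised 5 h later, fixed in 2% formalin, opened along greater curvature, examined by stereomicroscope by blinded observer. Reported as number of animals with gastric damage over treated animals (eight per group).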

The subject of series [11] is Mus musculus. In words: Analgesic activity in Swiss mouse assessed as inhibition of acetic acid-induced writhing response at 12.5 mg/kg, po administered 1 hr before acetic acid challenge measured for 30 mins relative to control. Type of series: functional. An outline of the steps: as §3
In series [12] the test system is Mus musculus. In words: Analgesic activity in Swiss mouse assessed as inhibition of acetic acid-induced writhing response at 6.25 mg/kg, po administered 1 hr before acetic acid challenge measured for 30 mins relative to control. It counts as functional. An outline of the steps:
as §3

Series [13] deals with Mus musculus. Kind of series: Sedative activity in Swiss mouse assessed as inhibition of spontaneous locomotor activity at 12.5 mg/kg, po dose measured for every 5 mins up to 90 mins. Type of series: organism-based. Further details: dose 12.5 mg/kg, route oral. An outline of the steps: as §1
Series [14] relates to Mus musculus. Kind of series: Sedative activity in Swiss mouse assessed as inhibition of spontaneous locomotor activity at 100 mg/kg, po dose measured for every 5 mins up to 90 mins. Further details: dose 100 mg/kg, route oral. It counts as organism-based. An outline of the steps: as §1
Series [15] concerns Mus musculus. In words: Analgesic activity in Swiss mouse assessed as inhibition of acetic acid-induced writhing response at 1.6 mg/kg, po administered 1 hr before acetic acid challenge measured for 30 mins relative to control. It counts as functional.
Series [16] has as its system Mus musculus. Kind of series: Analgesic activity in Swiss mouse assessed as inhibition of acetic acid-induced writhing response at 3.12 mg/kg, po administered 1 hr before acetic acid challenge measured for 30 mins relative to control. It counts as functional.
Series [17] is filed under the species Mus musculus. Kind of series: animal or person. Conditions: Swiss, po, read-out: INH.
The subject of series [18] is Rattus norvegicus. In words: Antiinflammatory activity against carrageenan-induced paw edema in Wistar rat assessed as inhibition of hind paw edema at 10 mg/kg, po administered 1 hr prior to carrageenan challenge measured after 3 hrs relative to control. Type of series: functional. An outline of the steps:
as §2

Series [19] has as its system Mus musculus. Kind of series: Sedative activity in Swiss mouse assessed as inhibition of spontaneous locomotor activity at 10 mg/kg, po dose measured for every 5 mins upto 90 mins. It counts as functional. An outline of the steps:
as §1

Series [20] deals with Rattus norvegicus. Kind of series: Antiinflammatory activity against carrageenan-induced paw edema in Wistar rat assessed as inhibition of hind paw edema at 3.12 mg/kg, po administered 1 hr prior to carrageenan challenge measured after 3 hrs relative to control. It counts as functional. An outline of the steps:
as §2

Series [21] concerns Rattus norvegicus. Kind of series: Antiinflammatory activity against carrageenan-induced paw edema in Wistar rat assessed as inhibition of hind paw edema at 1.6 mg/kg, po administered 1 hr prior to carrageenan challenge measured after 3 hrs relative to control. It counts as functional. An outline of the steps: as §2

As to `CCN(CC)C(=O)c1c(N(C)CC)c2cccnc2n2c(C(C)C)nnc12`, the inhibition (in general, the percentage by which the read-out fell short of the control) at 50 mg/kg in the series on Mus musculus [1] came out at 22%. Further, the results for the inhibition in vivo at 25 mg/kg in the series with Rattus norvegicus [2] and in the series on Mus musculus [5] were 65% and 17%, respectively. Besides, the inhibition in vivo at 50 mg/kg in the series on Mus musculus [3] turned out to be 59%; in the series with Rattus norvegicus [4], 67%. Moreover, the inhibition in vivo at 12.5 mg/kg with Rattus norvegicus [6] came out at 51%. Moreover, the inhibition in vivo at 100 mg/kg was 71% with Rattus norvegicus [7] and 81% with Mus musculus [8]. Also, the inhibition in vivo at 6.25 mg/kg in the series with Rattus norvegicus [9] was 42%. Further, the Activity entry with Rattus norvegicus [10] is “Non-toxic”.
For the compound `CCC(CC)Nc1c(C(=O)N(CC)CC)c2nnc(C(C)C)n2c2ncccc12`, the results for the inhibition in vivo at 12.5 mg/kg in the series on Mus musculus [11] and in the series on Rattus norvegicus [6] were 49% and 45%, respectively. The inhibition at 50 mg/kg in the series on Mus musculus [1] worked out at 84%. Besides, the inhibition in vivo at 25 mg/kg with Rattus norvegicus [2] turned out to be 47%; with Mus musculus [5], 58%. Moreover, the values for the inhibition in vivo at 50 mg/kg in the series with Mus musculus [3] and in the series with Rattus norvegicus [4] were 75% and 47%, respectively. In addition, the values for the inhibition in vivo at 6.25 mg/kg in the series with Mus musculus [12] and in the series with Rattus norvegicus [9] were 36% and 11%, respectively. The inhibition in vivo at 100 mg/kg in the series with Rattus norvegicus [7] was determined as 50%; in the series on Mus musculus [8], 91%. Besides, in the series with Rattus norvegicus [10], the Activity result is recorded as “Non-toxic”.
Turning to `CCOc1cnc2c(C(=O)N(CC)CC)c(N3CCN(C)CC3)c3cccnc3n12`, the inhibition in vivo at 12.5 mg/kg with Mus musculus [11] amounted to 48%. Besides, the inhibition at 50 mg/kg with Mus musculus [1] worked out at 46%. For the same compound, the inhibition in vivo at 50 mg/kg with Mus musculus [3] was found to be 62%. Moreover, the inhibition at 12.5 mg/kg in the series on Mus musculus [13] stood at 15%. Moreover, the inhibition in vivo at 6.25 mg/kg in the series with Mus musculus [12] amounted to 17%. For the same compound, in the series with Mus musculus [5], the inhibition in vivo at 25 mg/kg came to 54%. In addition, in the series on Mus musculus [14], the inhibition at 100 mg/kg turned out to be 60%. The inhibition in vivo at 100 mg/kg in the series with Rattus norvegicus [7] stood at 26%; in the series with Mus musculus [8], 97%. Further, in the series on Rattus norvegicus [10], the Activity entry is on record as “Non-toxic”.
Regarding `CCN(CC)C(=O)c1c(N2CCN(C)CC2)c2cccnc2n2c(C(C)C)nnc12`, in the series on Mus musculus [11], the inhibition in vivo at 12.5 mg/kg came out at 92%. For the same compound, the inhibition at 50 mg/kg with Mus musculus [1] amounted to 100%. The inhibition in vivo at 50 mg/kg in the series with Mus musculus [3] is 85%. Besides, the inhibition in vivo at 6.25 mg/kg with Mus musculus [12] was determined as 83%. Besides, the inhibition in vivo at 1.6 mg/kg in the series on Mus musculus [15] is 39%. Also, the inhibition in vivo at 25 mg/kg in the series with Mus musculus [5] came to 90%. In the series on Mus musculus [16], the inhibition in vivo at 3.12 mg/kg is 85%. In the series on Mus musculus [8], the inhibition in vivo at 100 mg/kg was 88%. In addition, in the series with Rattus norvegicus [10], the Activity entry is “Non-toxic”.
Regarding `COc1ccc2c(c1)c(CC(=O)O)c(C)n2C(=O)c1ccc(Cl)cc1` [INDOMETHACIN], the inhibition in vivo at 10 mg/kg amounted to 84% in the series filed under Mus musculus [17] and 51% with Rattus norvegicus [18].
For `CN1C(=O)CN=C(c2ccccc2)c2cc(Cl)ccc21` [DIAZEPAM], in the series on Mus musculus [19], the inhibition in vivo at 10 mg/kg stood at 98%.
In the case of `CCNC(=O)c1c(NCC(C)C)c2cccnc2n2c(C(C)C)nnc12`, the inhibition in vivo at 25 mg/kg in the series on Rattus norvegicus [2] amounted to 47%. The inhibition in vivo at 50 mg/kg in the series with Mus musculus [3] worked out at 21%; with Rattus norvegicus [4] it was 50%. Besides, the inhibition in vivo at 3.12 mg/kg with Rattus norvegicus [20] came to 35%. In the series on Rattus norvegicus [21], the inhibition in vivo at 1.6 mg/kg is 18%. Moreover, the inhibition in vivo at 12.5 mg/kg in the series on Rattus norvegicus [6] is 49%. Besides, in the series with Mus musculus [14], the inhibition at 100 mg/kg was 48%. For the same compound, the inhibition in vivo at 100 mg/kg worked out at 60% in the series with Rattus norvegicus [7] and 81% with Mus musculus [8]. Moreover, in the series with Rattus norvegicus [9], the inhibition in vivo at 6.25 mg/kg was 40%. Besides, the Activity result in the series on Rattus norvegicus [10] is “Non-toxic”.
